According to ChEMBL document CHEMBL1208775, “Synthesis and vasodilative activity of tanshinone IIA derivatives” (Bioorg Med Chem Lett, 2010):

Assays:
Thoracic aorta [1] = assay: Vasodilatory activity in Wistar rat endothelium-intact thoracic aorta assessed as inhibition of norepinephrine-induced contraction at 100 uM after 20 mins by organ-bath technique; format: functional
Outline: (§1)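 Rat aortic rings in Krebs-Henseleit solution, equilibrated 2 h at 1.5 g basal tension with bath changes every 20 min. Endothelium taken as intact when acetylcholine (1 × 10^-5 mmol) relaxed norepinephrine-precontracted rings by more than 80%. Rings were precontracted with norepinephrine bitartrate (1 × 10^-6 mM) before compound addition. Response is expressed as percent of maximal control norepinephrine contraction. Mean ± SEM, paired t-test.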

Thoracic aorta [2] = assay: Vasodilatory activity in Wistar rat endothelium-intact thoracic aorta assessed as inhibition of norepinephrine-induced contraction after 20 mins by organ-bath technique; format: functional, tissue-based; outline: as §1

SMILES: Cc1c(Br)oc2c1C(=O)C(=O)c1c-2ccc2c1CCCC2(C)C
- inhibition at 100 µM (Thoracic aorta [1]): 4.24%

SMILES: Cc1c(C(c2cccc(Cl)c2)c2oc3c(c2C)C(=O)C(=O)c2c-3ccc3c2CCCC3(C)C)oc2c1C(=O)C(=O)c1c-2ccc2c1CCCC2(C)C
- inhibition at 100 µM (Thoracic aorta [1]): 56%
- IC50 (Thoracic aorta [2]): 260 µM
- inhibition (Thoracic aorta [2]): Dose-dependent effect

SMILES: Cc1c(C(c2ccc([S+](C)[O-])cc2)c2oc3c(c2C)C(=O)C(=O)c2c-3ccc3c2CCCC3(C)C)oc2c1C(=O)C(=O)c1c-2ccc2c1CCCC2(C)C (stereo not given)
- inhibition at 100 µM (Thoracic aorta [1]): 10.3%

SMILES: Cc1c(C(c2ccc([N+](=O)[O-])cc2)c2oc3c(c2C)C(=O)C(=O)c2c-3ccc3c2CCCC3(C)C)oc2c1C(=O)C(=O)c1c-2ccc2c1CCCC2(C)C
- inhibition at 100 µM (Thoracic aorta [1]): 11.4%

SMILES: Cc1c(C(c2ccc(O)cc2)c2oc3c(c2C)C(=O)C(=O)c2c-3ccc3c2CCCC3(C)C)oc2c1C(=O)C(=O)c1c-2ccc2c1CCCC2(C)C
- inhibition at 100 µM (Thoracic aorta [1]): 15.2%

SMILES: Cc1c(C(c2ccccc2)c2oc3c(c2C)C(=O)C(=O)c2c-3ccc3c2CCCC3(C)C)oc2c1C(=O)C(=O)c1c-2ccc2c1CCCC2(C)C
- inhibition at 100 µM (Thoracic aorta [1]): 2.95%

SMILES: Cc1c(C(c2ccc(O)c(O)c2)c2oc3c(c2C)C(=O)C(=O)c2c-3ccc3c2CCCC3(C)C)oc2c1C(=O)C(=O)c1c-2ccc2c1CCCC2(C)C
- inhibition at 100 µM (Thoracic aorta [1]): -0.86%

SMILES: COc1ccc(C(c2oc3c(c2C)C(=O)C(=O)c2c-3ccc3c2CCCC3(C)C)c2oc3c(c2C)C(=O)C(=O)c2c-3ccc3c2CCCC3(C)C)cc1
- inhibition at 100 µM (Thoracic aorta [1]): 11%

SMILES: Cc1c(C(c2ccc(Cl)cc2)c2oc3c(c2C)C(=O)C(=O)c2c-3ccc3c2CCCC3(C)C)oc2c1C(=O)C(=O)c1c-2ccc2c1CCCC2(C)C
- inhibition at 100 µM (Thoracic aorta [1]): 1%

SMILES: Cc1c(C(c2cccc([N+](=O)[O-])c2)c2oc3c(c2C)C(=O)C(=O)c2c-3ccc3c2CCCC3(C)C)oc2c1C(=O)C(=O)c1c-2ccc2c1CCCC2(C)C
- inhibition at 100 µM (Thoracic aorta [1]): 18.8%

SMILES: CC(CO)C1=C(O)C(=O)c2c(ccc3c2CCCC3(C)C)C1=O (stereo not given)
- inhibition at 100 µM (Thoracic aorta [1]): 59.2%
- IC50 (Thoracic aorta [2]): 480 µM
- inhibition (Thoracic aorta [2]): Dose-dependent effect

SMILES: Cc1coc2c1C(=O)C(=O)c1c-2ccc2c1CCCC2(C)C [TANSHINONE IIA]
- inhibition at 100 µM (Thoracic aorta [1]): 2.92%

SMILES: COc1cc(C(c2oc3c(c2C)C(=O)C(=O)c2c-3ccc3c2CCCC3(C)C)c2oc3c(c2C)C(=O)C(=O)c2c-3ccc3c2CCCC3(C)C)ccc1O
- inhibition at 100 µM (Thoracic aorta [1]): 42.8%
- IC50 (Thoracic aorta [2]): 130 µM
- inhibition (Thoracic aorta [2]): Dose-dependent effect

SMILES: Cc1c(C(c2ccccc2Cl)c2oc3c(c2C)C(=O)C(=O)c2c-3ccc3c2CCCC3(C)C)oc2c1C(=O)C(=O)c1c-2ccc2c1CCCC2(C)C
- inhibition at 100 µM (Thoracic aorta [1]): -29.2%
